Source: ChEMBL document CHEMBL1122895, “Aldose reductase inhibitors: a potential new class of agents for the pharmacological control of certain diabetic complications” (J Med Chem, 1985)

Experiments:
[1] = molecular target: Aldo-keto reductase family 1 member B1 (Rattus norvegicus, UniProt P07943); assay: Inhibitory activity against rat lens aldose reductase (RLAR).
[2] = molecular target: T1, Aldo-keto reductase family 1 member B1 (Homo sapiens, UniProt P15121); assay: Inhibitory activity against human placental aldose reductase (HPAR)
In short: (§1)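 Human placental aldose reductase was purified at 4 °C. Enzyme activity was read photometrically at 340 nm, with 10 mM DL-glyceraldehyde as substrate. IC50 values came from simple linear regressions of Marquardt-Levenberg iterative curve fitting.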

[3] = molecular target: T1, Aldo-keto reductase family 1 member B1; assay: Inhibitory activity against human placental aldose reductase in 30 -70% (NH4)2SO4.
[4] = molecular target: T1, Aldo-keto reductase family 1 member B1; assay: Inhibitory activity against human placental aldose reductase in Sepharose 4B column at day 1; in short: as §1
[5] = molecular target: T1, Aldo-keto reductase family 1 member B1; assay: Inhibitory activity against human placental aldose reductase in Sepharose 4B column at day 7
[6] = molecular target: T1, Aldo-keto reductase family 1 member B1; assay: Inhibitory activity against human placental aldose reductase in Orange A column at day 8
[7] = molecular target: T1, Aldo-keto reductase family 1 member B1; assay: Inhibitory activity against human placental aldose reductase in Orange A column at day 2; in short: as §1
[8] = molecular target: T1, Aldo-keto reductase family 1 member B1; assay: Inhibitory activity against human placental aldose reductase (HPAR).; in short: as §1
[9] = molecular target: T1, Aldo-keto reductase family 1 member B1; assay: Inhibitory activity against human placental aldose reductase in Sepharose 4B column at time 1
[10] = molecular target: T1, Aldo-keto reductase family 1 member B1; assay: (§2) Inhibitory activity against human placental aldose reductase in Orange A column at time 2
[11] = molecular target: T1, Aldo-keto reductase family 1 member B1; assay: as §2; in short: as §1; remark: listed apart in the source

SMILES | IC50 [1] [µM] | IC50 [2] [µM] | IC50 [3] [µM] | IC50 [4] [µM] | IC50 [5] [µM] | IC50 [6] [µM] | IC50 [7] [µM] | other results
O=c1c(Cl)c(-c2nn[nH]n2)oc2ccccc12 | – | – | 4.1 | 38 | 39 | 200 | 280 | –
O=C(O)c1ccc2nc3cc(O)ccc3c(=O)n2c1 | – | – | 4.5 | 5 | 7.2 | 7.3 | 19 | –
CC1OC(O)C(O)C(O)C1Oc1c(-c2ccc(O)c(O)c2)oc2cc(O)cc(O)c2c1=O (stereo not drawn) | – | – | 7.1 | – | 16 | 9 | – | IC50 [9]: 14 µM; IC50 [10]: 16 µM
O=C(O)C1=CC(=O)C2C=CC(O)=CC2O1 (stereo not drawn) | – | – | 1.8 | 4.7 | 3.9 | 3.1 | 5.9 | –
O=C(O)CN1C(=O)c2cccc3cccc(c23)C1=O [ALRESTATIN] | – | – | 6.5 | – | 34 | 79 | – | IC50 [11]: 140 µM; IC50 [9]: 22 µM

More lines, main results first:

IC50 [1] [µM] | IC50 [2] [µM] | IC50 [3] [µM] | IC50 [4] [µM] | IC50 [5] [µM] | IC50 [6] [µM] | IC50 [7] [µM] | SMILES | other results
2.5 | 3.2 | – | – | – | – | – | O=C(OCc1ccccc1)c1cc(=O)c2ccc(O)cc2o1 | –
– | – | 7.3 | 4.5 | 8.3 | 4 | 3.2 | CCOC(=O)C(=O)Nc1cc([N+](=O)[O-])cc(C(=O)O)c1O | –
3.1 | 4.3 | – | – | – | – | – | CC(C)OC(=O)c1cc(=O)c2ccc(O)cc2o1 | –
2.2 | – | – | – | – | – | – | O=C(O)c1cc(=O)c2ccc(O)cc2o1 | IC50 [8]: 1.8 µM
2.3 | 5 | – | – | – | – | – | CCOC(=O)c1cc(=O)c2ccc(O)cc2o1 | –
